From article PMC5743405 (International Journal of Oncology, 2017)
Entries after “also recorded” stand apart in the source; their conditions may differ.

How the values were obtained:
[1] = tested on: FPRL1; test: PathHunter β-arrestin; type: cell-based; conditions: antagonist mode, 6 μM
In short: (§1)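 Engineered cells express the receptor fused to one β-galactosidase fragment (ED) and β-arrestin fused to the complementing fragment (EA). Receptor activation recruits β-arrestin, which restores enzyme activity, and this is read by chemiluminescence (RLU). Agonist % activity is 100% × (test − vehicle)/(maximal control ligand − vehicle). Antagonist mode is challenged with an EC80 control agonist, and % inhibition is 100% × (1 − (test − vehicle)/(EC80 − vehicle)). Hits require >30% activity or >35% inhibition, plus a 3×SD RLU margin.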

[2] = tested on: AGTR1; test: PathHunter β-arrestin; type: cell-based; conditions: agonist mode, 6 μM
In short: (§2)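 β-Arrestin recruitment assay: the enzyme acceptor is fused to β-arrestin and the ED fragment to the GPCR. Recruitment restores β-galactosidase, read by chemiluminescence. % activity = 100% × (test − vehicle)/(max control ligand − vehicle). % inhibition = 100% × (1 − (test − vehicle)/(EC80 control − vehicle)). An agonist hit needs >30% activity and RLU > baseline + 3×SD. An antagonist hit needs >35% inhibition and RLU < EC80 RLU − 3×SD.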

[3] = tested on: CCR3; test: PathHunter β-arrestin; type: cell-based; conditions: 6 μM
In short: as §2

[4] = tested on: TACR2; test: PathHunter β-arrestin; type: cell-based; conditions: agonist mode, 6 μM
[5] = tested on: PTAFR; test: PathHunter β-arrestin; type: cell-based; conditions: 6 μM
In short: (§3)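 β-Arrestin recruitment to GPCR read by β-galactosidase fragment complementation and chemiluminescence. Agonist: % = 100 × (test − vehicle)/(max control ligand − vehicle), hit at >30% and RLU > baseline + 3 SD. Antagonist, against EC80 agonist: % inhibition = 100 × (1 − (test − vehicle)/(EC80 − vehicle)), hit at >35% and RLU < EC80 − 3 SD.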

[6] = tested on: BRS3; test: PathHunter β-arrestin; type: cell-based; conditions: antagonist mode, 6 μM
In short: as §2

[7] = tested on: AVPR1A; test: PathHunter β-arrestin; type: cell-based; conditions: antagonist mode, 6 μM
In short: as §2

[8] = tested on: GPCR receptors; test: PathHunter β-arrestin gpcrMAX panel, agonist mode; type: cell-based; conditions: summary of Table I
In short: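 β-Arrestin fused to the EA fragment and GPCR fused to the ED fragment; recruitment restores β-galactosidase, read by chemiluminescence. % agonist = 100 × (mean test − mean vehicle)/(mean max control ligand − mean vehicle). Hit requires >30% activity and mean RLU above baseline + 3 × baseline SD.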

[9] = tested on: DRD5; test: PathHunter β-arrestin; type: cell-based; conditions: 6 μM
In short: as §1

[10] = tested on: MC1R; test: PathHunter β-arrestin; type: cell-based; conditions: 6 μM
In short: (§4)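 Vendor-run (DiscoveRx) PathHunter enzyme fragment complementation. β-Arrestin carries the EA fragment and the receptor carries ED; recruitment restores β-gal activity, read by chemiluminescence (RLU). Agonist % activity = vehicle-subtracted RLU relative to max control ligand (gpcrMAX) or to vehicle (orphanMAX). Antagonist % inhibition = 100% × (1 − vehicle-subtracted sample RLU / vehicle-subtracted EC80 agonist control RLU).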

[11] = tested on: GPR109A; test: PathHunter β-arrestin; type: cell-based; conditions: antagonist mode, 6 μM
In short: as §4

[12] = tested on: TLR6; test: western blot, JJ012 cells; type: cell-based, human; conditions: vs untreated control, overnight incubation
[13] = tested on: BDKRB1; test: PathHunter β-arrestin; type: cell-based; conditions: 6 μM
In short: as §2

[14] = tested on: CRHR2; test: PathHunter β-arrestin; type: cell-based; conditions: antagonist mode, 6 μM
In short: as §1

[15] = tested on: P2RY2; test: PathHunter β-arrestin; type: cell-based; conditions: 6 μM
In short: as §3

[16] = tested on: DRD2L; test: PathHunter β-arrestin; type: cell-based; conditions: antagonist mode, 6 μM
In short: as §1

[17] = tested on: TACR1; test: PathHunter β-arrestin; type: cell-based; conditions: 6 μM
In short: as §3

[18] = tested on: miR-302C; conditions: human chondrosarcoma; targets Nanog, c-Myc and Bmi1 also; ref [10]; cited from earlier work
[19] = tested on: TLR1; test: western blot, JJ012 cells; type: cell-based, human; conditions: vs untreated control, overnight incubation
In short: (§5)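 JJ012 cells seeded at 1×10^6 cells/ml in 6-well clusters and incubated overnight at 37°C, 5% CO2 with or without test compound. Lysed with protease inhibitor (1:100) and centrifuged at 15,000 × g, 4°C. Protein loaded at 20 μg/lane with reducing agent, run on polyacrylamide gel, transferred to PVDF, probed with rabbit anti-TLR primaries and HRP-linked secondaries.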

[20] = tested on: CALCR-RAMP2; test: PathHunter β-arrestin; type: cell-based; conditions: agonist mode, 6 μM
In short: as §2

[21] = tested on: PPYR1; test: PathHunter β-arrestin; type: cell-based; conditions: antagonist mode, 6 μM
[22] = tested on: CXCR1; test: PathHunter β-arrestin; type: cell-based; conditions: antagonist mode, 6 μM
In short: as §1

[23] = tested on: CHRM3; test: PathHunter β-arrestin; type: cell-based; conditions: 6 μM
In short: as §1

[24] = tested on: C5AR1; test: PathHunter β-arrestin; type: cell-based; conditions: antagonist mode, 6 μM
In short: as §2

[25] = tested on: MC3R; test: PathHunter β-arrestin; type: cell-based; conditions: 6 μM
In short: as §4

[26] = tested on: TLR2; test: western blot, JJ012 cells; type: cell-based, human; conditions: vs untreated control, overnight incubation
In short: as §5

[27] = tested on: CXCR2; test: PathHunter β-arrestin; type: cell-based; conditions: 6 μM
In short: as §1

[28] = tested on: CCR10; test: PathHunter β-arrestin; type: cell-based; conditions: antagonist mode, 6 μM
In short: as §2

[29] = tested on: CXCR6; test: PathHunter β-arrestin; type: cell-based; conditions: 6 μM
In short: as §1

[30] = tested on: P2RY4; test: PathHunter β-arrestin; type: cell-based; conditions: agonist mode, 6 μM
[31] = tested on: CHRM1; test: PathHunter β-arrestin; type: cell-based; conditions: 6 μM
In short: as §1

[32] = tested on: SSTR1; test: PathHunter β-arrestin; type: cell-based; conditions: agonist mode, 6 μM
[33] = tested on: TACR3; test: PathHunter β-arrestin; type: cell-based; conditions: antagonist mode, 6 μM
[34] = tested on: EDNRB; test: PathHunter β-arrestin; type: cell-based; conditions: antagonist mode, 6 μM
In short: as §1

Proline rich polypeptide 1 [PRP-1]
% Inhibition [1]: −2% | % Activity [2]: 2% | % Activity ([3]; agonist mode): 2% | % Inhibition ([3]; antagonist mode): −3% | % Activity [4]: 1% | % Activity ([5]; agonist mode): 1% | % Inhibition ([5]; antagonist mode): −8% | % Inhibition [6]: 4% | % Inhibition [7]: −1% | GPCR coupling, agonist mode [8]: no indication that PRP-1 was G protein coupled | % Activity ([9]; agonist mode): 1% | % Inhibition ([9]; antagonist mode): −8% | % Activity ([10]; agonist mode): −2% | % Inhibition ([10]; antagonist mode): −2% | % Inhibition [11]: −4% | protein expression [12]: increased in dose-dependent manner | % Activity ([13]; agonist mode): 1% | % Inhibition ([13]; antagonist mode): −8% | % Inhibition [14]: −2% | % Activity ([15]; agonist mode): 2% | % Inhibition ([15]; antagonist mode): −4% | % Inhibition [16]: 2% | % Activity ([17]; agonist mode): 1% | % Inhibition ([17]; antagonist mode): −2% | miR-302c expression [18]: epigenetically downregulates | protein expression [19]: strong upregulation; also recorded: upregulated protein expression of TLR1 and TLR2 in dose-dependent manner | % Activity [20]: 2% | % Inhibition [21]: −4% | % Inhibition [22]: −1% | % Activity ([23]; agonist mode): 2% | % Inhibition ([23]; antagonist mode): −6% | % Inhibition [24]: 3% | % Activity ([25]; agonist mode): 3% | % Inhibition ([25]; antagonist mode): −6% | protein expression [26]: strong upregulation; also recorded: upregulated protein expression of TLR1 and TLR2 in dose-dependent manner | % Activity ([27]; agonist mode): 1% | % Inhibition ([27]; antagonist mode): −3% | % Inhibition [28]: −3% | % Activity ([29]; agonist mode): 2% | % Inhibition ([29]; antagonist mode): −6% | % Activity [30]: −1% | % Activity ([31]; agonist mode): 1% | % Inhibition ([31]; antagonist mode): −12% | % Activity [32]: −3% | % Inhibition [33]: −1% | % Inhibition [34]: −1%
